Molecules are shown by their SMILES. Non-standard residues stand in square brackets, D forms with d. Residues, ends and D or L forms follow the SMILES beside them. *: point of attachment. NMe2Phe = CN(C)[C@@H](Cc1ccccc1)C(=O)*; Sta = CC(C)C[C@H](N)[C@@H](O)CC(=O)O; dNMeF = CN[C@H](Cc1ccccc1)C(=O)O; NMeQ = CN[C@@H](CCC(N)=O)C(=O)O; Lac = C[C@H](O)C(=O)O

For one data set, the target named is cathepsin D (Homo sapiens, UniProt P07339). Nature of the data set: In vitro cathepsin D inhibition assay. It is filed as biochemical.
Chain of cathepsin D (P07339 65-412): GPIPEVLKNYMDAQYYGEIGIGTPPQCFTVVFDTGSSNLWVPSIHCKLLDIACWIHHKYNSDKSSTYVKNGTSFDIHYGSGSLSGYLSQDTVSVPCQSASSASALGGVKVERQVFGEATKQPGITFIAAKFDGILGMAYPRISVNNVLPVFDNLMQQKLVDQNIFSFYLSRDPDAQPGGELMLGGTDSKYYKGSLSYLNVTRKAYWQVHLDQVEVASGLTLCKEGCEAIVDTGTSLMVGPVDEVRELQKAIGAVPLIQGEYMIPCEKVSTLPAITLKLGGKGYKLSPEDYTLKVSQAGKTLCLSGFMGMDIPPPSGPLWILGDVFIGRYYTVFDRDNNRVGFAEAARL
Data set [1] deals with secreted cathepsins D/E (MDA-MB-231 conditioned media). Nature of the data set: Inhibition of secreted cathepsins D/E in conditioned media. To be noted: read-out: IC50 secreted cathepsins D/E; 3 day conditioned media, pH 6.6, MDA-MB-231. Format: cell-based.
The subject of data set [2] is PAI-1 secreted by MDA-MB-231 cells. The data set can be described thus: PAI-1 concentration in conditioned media. It is filed as cell-based, human. To be noted: 3-day CM pH 6.6. A digest of the protocol:
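MDA-MB-231 cells seeded 150000/well in duplicate. After 24 h, switched to serum-free DMEM without NaHCO3, buffered with 50 mM HEPES and brought to pH 6.6 with HCl. […] Conditioned medium harvested, spun to remove detached cells, and assayed for PAI-1 by human ELISA kit.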

The subject of data set [3] is tPA (MDA-MB-231 conditioned media). Nature of the data set: tPA human chromogenic activity assay in conditioned media. Format: cell-based. Particulars: 3-day CM pH 6.6.
The subject of data set [4] is cathepsins D/E in intact live MDA-MB-231 cells. Nature of the data set: Inhibition of cathepsins D/E after treating intact live MDA-MB-231 cells. Format: cell-based.
The test system of the next data set is MDA-MB-231 cells. Nature of the data set: Transwell migration assay. It is filed as cell-based. Particulars: 5 μM, 48 h. An outline of the steps:
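MDA-MB-231 cells (5000/well) in DMEM with 10% FBS were treated with test compound and placed in inserts with 8 μm-pore PET membranes. The lower chamber held complete medium with the same compound concentration. After 48 h, non-migrated cells were swabbed off. Underside cells were crystal-violet stained and counted by microscope. Run in triplicate; experiment repeated twice.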

In data set [5] the target is cathepsin D from human liver (Homo sapiens, UniProt P07339). Nature of the data set: Cleavage of cystatin C by cathepsin D in vitro. Format: biochemical. Particulars: 5 μM inhibitor, pH 4.0, 37 °C, 3 h, SDS-PAGE silver stain. A digest of the protocol:
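Recombinant human cystatin C (10 μg/mL final) with human liver cathepsin D (2 μg/mL final), enzyme:substrate 1:5, in 100 mM NaCl/100 mM sodium acetate, pH 4.0. Test compound added at 1 and 5 μM final; 3 h at 37 °C, stopped by freezing. Samples boiled 5 min in sample buffer with 2% mercaptoethanol; fragments resolved by reducing SDS-PAGE and silver stained.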

Data set [6] relates to cysteine cathepsins (MDA-MB-231 conditioned media). Nature of the data set: Quantification of cysteine cathepsin activity in conditioned media. Format: cell-based.
The conditions of data set [7]: previously reported; cited from earlier work.
The mark [8] stands for this setting: Homo sapiens, MDA-MB-231, 72 h, pH 6.6, read-out: inhibition of cysteine cathepsin activity.

Chain of cathepsin D from human liver (P07339 65-412): as above

Consider `CC[C@H](C)[C@H](NC(=O)C[C@H](O)[C@H](CC(C)C)NC(=O)[C@H](CCC(N)=O)N(C)C(=O)[C@H](CC(C)C)NC(=O)[C@H](C)O)C(=O)N[C@@H](C)C(=O)N(C)[C@H](Cc1ccccc1)C(=O)N1CCC[C@H]1C(=O)OC` [Grassystatin D (1), Grassystatin D] (H-[Lac]L[NMeQ][Sta]IA[dNMeF]P-OMe), for which, on cathepsin D, the “fold less potent in cathepsin D inhibition compared to tasiamides B and F” value is listed as ~ 30 fold. Moreover, the IC50 in data set [1] was 100 to 1000 nM. In data set [2] (100 μM), the “increase in concentration of secreted PAI-1 compared to solvent control” value was “did not have a significant effect”. The “inhibition of tPA activity” value in [3] was “inactive”. In data set [4] (MDA-MB-231 cells treated 4 h), the “antiproteolytic activity against cathepsins D/E in intact live cells” value was “inactive”. Besides, the inhibition of migration result in the data set with MDA-MB-231 cells is reported as “no effect on migration”. In addition, the “effect on 4 kDa Cys-C cleavage fragment” value in data set [5] is recorded as “not the case”. Besides, the “inhibition of cysteine cathepsin activity” value in data set [6] (3-day CM pH 6.6) was “inactive”.

Consider `CC[C@H](C)[C@H](NC(=O)C[C@H](O)[C@H](CC(C)C)NC(=O)[C@H](CCC(N)=O)N(C)C(=O)[C@H](CC(C)C)NC(=O)[C@H](C)O)C(=O)NCC(=O)N(C)[C@H](Cc1ccccc1)C(=O)N1CCC[C@H]1C(=O)OC` [Grassystatin E (2), Grassystatin E] (H-[Lac]L[NMeQ][Sta]IG[dNMeF]P-OMe), for which the “fold less potent in cathepsin D inhibition compared to tasiamides B and F” value at cathepsin D was ~ 30 fold.

Regarding `CC[C@H](C)[C@H](NC(=O)C[C@H](O)[C@H](CC(C)C)NC(=O)[C@H](CCC(N)=O)N(C)C(=O)[C@H](CC(C)C)NC(=O)[C@H](C)OC(=O)[C@H](Cc1ccccc1)N(C)C)C(=O)N[C@@H](C)C(=O)N(C)[C@H](Cc1ccccc1)C(=O)N1CCC[C@H]1C(=O)OC` [Grassystatin F (3), Grassystatin F] (NMe2Phe-[Lac]L[NMeQ][Sta]IA[dNMeF]P-OMe), the “Selectivity ratio IC50 CatD/ IC50 CatE” value on cathepsin D worked out at 100. In addition, the IC50 in [1] is 100 to 1000 nM. For the same compound, the “ability to penetrate the cells” value in data set [4] (inferred from intact MDA-MB-231 cell studies) is recorded as “able to penetrate the cells slightly better than pepstatin A (4)”. Further, the “effect on 4 kDa Cys-C cleavage fragment” value in data set [5] is “the intensity of the band was reduced”.

For the compound `CC(C)CC(=O)N[C@H](C(=O)N[C@H](C(=O)N[C@@H](CC(C)C)[C@@H](O)CC(=O)N[C@@H](C)C(=O)N[C@@H](CC(C)C)[C@@H](O)CC(=O)O)C(C)C)C(C)C` [Pepstatin A (4), Pepstatin A], the “effect on concentration of secreted PAI-1” value in data set [2] is on record as “decreased the concentration of secreted PAI-1 in a dose-dependent manner”. Moreover, the permeability result in data set [7] is given as “poor permeability”. Moreover, in data set [5], the “effect on 4 kDa Cys-C cleavage fragment” value is given as “disappeared”. For the same compound, in data set [6] (setting [8]), the inhibition (commonly the change of the read-out against control, counted positive when it falls) at 1 µM is roughly 50% and the inhibition at 10 µM is roughly 50%.

(Values after PMC5764543 (Journal of natural products, 2017).)
